Active and inactive are the calls of the source. No cut-off for these calls is given here.

The subject of test [1] is Plasmodium falciparum. Nature of the test: Antimalarial activity against Plasmodium falciparum NF54 infected in human erythrocytes assessed as [3H]-hypoxanthine incorporation by scintillation counting analysis. In kind it is functional, organism-based. An outline of the steps:
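NF54 parasites grown in human erythrocytes in RPMI 1640 with 0.5% ALBUMAX II, 25 mM Hepes, 25 mM NaHCO3 (pH 7.3), 0.36 mM hypoxanthine and 100 μg/mL neomycin, at 37 °C under 3% O2/4% CO2/93% N2, humidified. IC50 derived in vitro from [3H]hypoxanthine incorporation. Compounds held as 10 mM DMSO stocks at -20 °C.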

The next test relates to L6. In words: Cytotoxicity against rat L6 cells after 72 hrs by alamar blue assay. Conditions: L6, 72 h. In kind it is cell-based. Background: Alamar Blue is a resazurin reagent that responds to reducing activity.
Test [2] concerns the target T1, HSP90 (Plasmodium falciparum 3D7) (UniProt Q8IL32).
T1 sequence (whole entry): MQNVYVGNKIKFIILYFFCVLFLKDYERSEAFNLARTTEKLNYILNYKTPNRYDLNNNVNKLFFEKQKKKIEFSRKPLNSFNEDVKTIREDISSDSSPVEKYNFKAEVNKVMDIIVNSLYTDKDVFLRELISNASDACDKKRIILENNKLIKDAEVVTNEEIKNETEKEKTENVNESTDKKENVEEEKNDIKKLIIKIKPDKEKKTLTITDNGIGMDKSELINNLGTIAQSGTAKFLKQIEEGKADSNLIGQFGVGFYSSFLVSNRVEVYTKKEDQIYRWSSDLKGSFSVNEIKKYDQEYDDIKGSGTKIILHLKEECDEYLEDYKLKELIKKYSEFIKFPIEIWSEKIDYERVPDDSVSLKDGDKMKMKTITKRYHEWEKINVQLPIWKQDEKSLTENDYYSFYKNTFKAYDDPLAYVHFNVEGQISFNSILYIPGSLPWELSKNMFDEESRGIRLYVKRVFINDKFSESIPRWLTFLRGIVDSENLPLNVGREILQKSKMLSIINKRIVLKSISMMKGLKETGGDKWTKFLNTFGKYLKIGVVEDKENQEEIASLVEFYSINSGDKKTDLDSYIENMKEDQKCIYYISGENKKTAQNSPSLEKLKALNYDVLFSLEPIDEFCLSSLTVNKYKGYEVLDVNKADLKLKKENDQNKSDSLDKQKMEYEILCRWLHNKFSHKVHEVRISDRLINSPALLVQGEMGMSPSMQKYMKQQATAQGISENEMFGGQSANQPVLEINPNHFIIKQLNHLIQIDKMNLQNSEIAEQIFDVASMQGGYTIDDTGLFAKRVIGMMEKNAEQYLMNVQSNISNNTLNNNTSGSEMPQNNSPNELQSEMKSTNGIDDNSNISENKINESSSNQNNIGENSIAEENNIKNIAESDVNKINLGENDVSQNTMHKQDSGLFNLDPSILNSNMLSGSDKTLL
In words: Binding affinity to recombinant Plasmodium falciparum Hsp90 expressed in Escherichia coli BL21(DE3) pLysS assessed as thermophoresis shift at 50 uM by microscale thermophoresis assay. The method in brief:
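Microscale thermophoresis with fluorescently labeled PfHsp90: ligand-induced change in the protein's movement along a temperature gradient. Each compound tested at a fixed 50 μM. Compounds were held as 10 mM stocks in 100% DMSO at -20 °C.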
For orientation: Microscale thermophoresis detects binding through changes in fluorescence in a small temperature gradient.

The target of the next test is Heat shock protein 90 (Plasmodium falciparum, UniProt Q8IC05). Nature of the test: Binding affinity to recombinant Plasmodium falciparum Hsp90 expressed in Escherichia coli BL21(DE3) pLysS by microscale thermophoresis assay.
Chain of Heat shock protein 90 (Q8IC05 1-745): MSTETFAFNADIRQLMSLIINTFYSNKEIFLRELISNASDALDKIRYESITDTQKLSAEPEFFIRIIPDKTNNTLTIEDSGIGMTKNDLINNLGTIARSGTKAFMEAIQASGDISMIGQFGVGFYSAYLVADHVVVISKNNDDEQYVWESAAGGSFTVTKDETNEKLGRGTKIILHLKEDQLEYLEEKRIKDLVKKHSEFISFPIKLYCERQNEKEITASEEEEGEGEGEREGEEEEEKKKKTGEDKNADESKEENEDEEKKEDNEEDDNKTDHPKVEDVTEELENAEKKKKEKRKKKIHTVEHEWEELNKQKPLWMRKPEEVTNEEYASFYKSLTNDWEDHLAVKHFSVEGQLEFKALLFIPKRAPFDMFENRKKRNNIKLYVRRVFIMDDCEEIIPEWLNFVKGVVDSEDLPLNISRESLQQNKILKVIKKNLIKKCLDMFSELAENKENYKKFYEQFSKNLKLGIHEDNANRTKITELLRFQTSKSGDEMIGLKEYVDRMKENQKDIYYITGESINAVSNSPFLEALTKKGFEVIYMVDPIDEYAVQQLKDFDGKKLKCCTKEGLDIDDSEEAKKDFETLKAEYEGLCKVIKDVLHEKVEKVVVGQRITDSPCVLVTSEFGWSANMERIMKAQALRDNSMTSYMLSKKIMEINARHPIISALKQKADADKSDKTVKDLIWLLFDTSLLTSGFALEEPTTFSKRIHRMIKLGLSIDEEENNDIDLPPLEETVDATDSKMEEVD
Test [3] concerns the target Heat shock protein HSP 90-beta (Homo sapiens) (UniProt P08238). In words: Binding affinity to recombinant human Hsp90 beta expressed in Escherichia coli BL21(DE3) pLysS by microscale thermophoresis assay.
Test [4] concerns Plasmodium falciparum. Nature of the test: (§1) Binding affinity to recombinant Plasmodium falciparum Hsp90 ISG-LGA mutant expressed in Escherichia coli BL21(DE3) pLysS by microscale thermophoresis assay.
Test [5] is described as follows: as §1.
Test [6] deals with Plasmodium falciparum. In words: Antimalarial activity against Plasmodium falciparum 3D7 infected in human erythrocytes after 72 hrs by DAPI staining-based confocal imaging system. In kind it is functional, organism-based. Conditions: 3D7, 72 h.
The test system of test [7] is Plasmodium falciparum. In words: Antimalarial activity against Plasmodium falciparum K1 infected in human erythrocytes after 72 hrs by DAPI staining-based confocal imaging system. The class given is functional, organism-based. The settings on record: K1, 72 h.

Chain of Heat shock protein HSP 90-beta (Homo sapiens) (P08238 whole entry): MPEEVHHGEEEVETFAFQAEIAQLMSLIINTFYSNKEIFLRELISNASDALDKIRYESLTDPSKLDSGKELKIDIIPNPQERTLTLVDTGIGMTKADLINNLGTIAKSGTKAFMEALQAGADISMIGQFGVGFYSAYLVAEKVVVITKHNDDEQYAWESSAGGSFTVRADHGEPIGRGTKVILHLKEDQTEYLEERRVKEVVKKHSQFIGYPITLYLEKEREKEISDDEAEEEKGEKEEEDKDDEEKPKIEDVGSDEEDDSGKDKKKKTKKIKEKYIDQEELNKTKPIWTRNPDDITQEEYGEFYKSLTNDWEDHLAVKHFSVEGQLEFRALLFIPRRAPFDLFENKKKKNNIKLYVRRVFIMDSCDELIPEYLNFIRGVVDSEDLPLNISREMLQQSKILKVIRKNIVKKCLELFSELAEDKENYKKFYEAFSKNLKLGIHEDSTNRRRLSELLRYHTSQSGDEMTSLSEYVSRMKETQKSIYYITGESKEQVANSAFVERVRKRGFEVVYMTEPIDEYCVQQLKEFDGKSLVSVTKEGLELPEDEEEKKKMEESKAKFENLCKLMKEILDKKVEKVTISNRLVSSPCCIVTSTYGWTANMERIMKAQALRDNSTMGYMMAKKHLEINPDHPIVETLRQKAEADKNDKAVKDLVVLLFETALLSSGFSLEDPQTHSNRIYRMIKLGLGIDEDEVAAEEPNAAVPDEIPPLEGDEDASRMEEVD

The IC50 is the concentration that inhibits the measured activity by half. In the case of `O=C(c1ccccc1)N1CCN(CC(O)Cn2c3ccccc3c3ccccc32)CC1` (centres undefined), the results for the IC50 in the test with Plasmodium falciparum [1] and in the test on L6 were 14.9 µM and 25.2 µM, respectively. In addition, in test [2], the Activity worked out at 3.33 U.
Taken in the same sequence, the figures for `CC(C)(CO)NCC(O)Cn1c2ccccc2c2ccccc21` (centres undefined) were 10.1 µM, 6.22 µM and 0.49 U.
On to `CC1CCCC(C)N1CC(O)Cn1c2ccccc2c2ccccc21` (centres undefined), for which the IC50 in the test on Plasmodium falciparum [1] is 4.97 µM; in the test with L6, 37.7 µM. In [2], the Activity is 0.6 U.
As usually defined, the Kd is the equilibrium constant for the complex coming apart. Take `OC(CN1CCN(Cc2ccccc2)CC1)Cn1c2ccc(Cl)cc2c2cc(Cl)ccc21` (centres undefined): the IC50 with Plasmodium falciparum [1] was 0.082 µM; with L6 it was 3.6 µM. Further, the Kd on Heat shock protein 90 stood at 28.1 µM. For the same molecule, in [2], the Activity stood at 6.41 U. In addition, the result (in test [3]; in the test with Plasmodium falciparum [4]) was inactive.
With `CCC(CC)NCC(O)Cn1c2ccccc2c2ccccc21` (centres undefined), the IC50 in the test on Plasmodium falciparum [1] stood at 12.7 µM; in the test with L6, 7.38 µM. Besides, in [2], the Activity was 0.24 U.
Taken in the same sequence, the figures for `OC(CNC1CCCCC1)Cn1c2ccccc2c2ccccc21` (centres undefined) were 0.162 µM, 3.67 µM and 1.49 U.
Taken in the same sequence, the figures for `CC(C)NCC(O)Cn1c2ccccc2c2ccccc21` (centres undefined) were 1.44 µM, 26.5 µM and 2.71 U.
Taken in the same sequence, the figures for `OC(CN1CCN(Cc2ccccc2)CC1)Cn1c2ccc(Br)cc2c2cc(Br)ccc21` (centres undefined) were 0.095 µM, 3.67 µM and 6.64 U.
Take `OC(CNC1CCCCC1)Cn1c2ccc(Cl)cc2c2cc(Cl)ccc21` (centres undefined): the results for the IC50 in the test with Plasmodium falciparum [1] and in the test on L6 were 0.086 µM and 3.34 µM, respectively. Besides, the Activity in test [2] was determined as 5.88 U.
The corresponding values for `OC(CN1CCN(Cc2ccccc2)CC1)Cn1c2ccccc2c2ccccc21` (centres undefined) are 0.994 µM, 10.8 µM and 6.68 U.
Taken in the same sequence, the figures for `O=C(c1ccccc1)N1CCN(CC(O)Cn2c3ccc(Br)cc3c3cc(Br)ccc32)CC1` (centres undefined) were 2.34 µM, 10.2 µM and 6.95 U.
The corresponding values for `OC(CN1CCOCC1)Cn1c2ccc(Br)cc2c2cc(Br)ccc21` (centres undefined) are 2.08 µM, 11.6 µM and 6.87 U.
As for `COC1=C2C[C@@H](C)C[C@H](OC)[C@H](O)[C@@H](C)/C=C(\C)[C@H](OC(N)=O)[C@@H](OC)/C=C\C=C(/C)C(=O)NC(=CC1=O)C2=O` [GELDANAMYCIN], the Kd in test [5] came to 0.51 µM.
For `O=C(c1ccccc1)N1CCN(CC(O)Cn2c3ccc(Cl)cc3c3cc(Cl)ccc32)CC1` (centres undefined), the values for the IC50 in the test with Plasmodium falciparum [1] and in the test on L6 were 1.13 µM and 9.72 µM, respectively. At Heat shock protein 90, the Kd was determined as 25.6 µM. The Activity in test [2] was determined as 6.71 U.
`CN(C)CC(O)Cn1c2ccc(Br)cc2c2cc(Br)ccc21` (centres undefined): the results for the IC50 in the test with Plasmodium falciparum [1] and in the test on L6 were 1.67 µM and 3.66 µM, respectively. In addition, the Activity in [2] turned out to be 0.41 U.
The corresponding values for `CCC(C)NCC(O)Cn1c2ccc(Cl)cc2c2cc(Cl)ccc21` (centres undefined) are 1.56 µM, 0.975 µM and 3.85 U.
As for `CC(C)NCC(O)Cn1c2ccc(Cl)cc2c2cc(Cl)ccc21` (centres undefined), the IC50 with Plasmodium falciparum [1] was 0.07 to 0.082 µM; with L6 it was 2.61 µM; in the test on Plasmodium falciparum [6], 0.48 to 1.8 µM; in the test on Plasmodium falciparum [7], 0.48 to 1.8 µM. In [2], the Activity amounted to 8.38 U.
For `OC(CN1CCOCC1)Cn1c2ccc(Cl)cc2c2cc(Cl)ccc21` (centres undefined), the IC50 in the test with Plasmodium falciparum [1] was found to be 1.23 µM; with L6, 9.72 µM. Besides, in test [2], the Activity worked out at 8.19 U.
The corresponding values for `OC(CN1CCCCCC1)Cn1c2ccccc2c2ccccc21` (centres undefined) are 7.79 µM, 6.85 µM and 1.11 U.
Turning to `CC(C)(C)NCC(O)Cn1c2ccccc2c2ccccc21` (centres undefined), the IC50 is 2.08 µM with Plasmodium falciparum [1] and 7.21 µM in the test with L6. Besides, the Activity in [2] came out at 0.725 U.

The values above are taken from ChEMBL document CHEMBL4431313, “Inhibition of Plasmodium falciparum Hsp90 Contributes to the Antimalarial Activities of Aminoalcohol-carbazoles” (J Med Chem, 2016).
